Experimental data from different studies.
Compare with care: the assays were run in different laboratories.
CDK6 with cyclin D3: Cyclin-dependent kinase 6, with cyclin D3 (CDK6, Homo sapiens, UniProt Q00534)
CDK6 with cyclin D1: Cyclin-dependent kinase 6, with cyclin D1 (CDK6, Homo sapiens, UniProt Q00534)
CDK6: Cyclin-dependent kinase 6 (CDK6, Homo sapiens, UniProt Q00534)

`CCN(CC)c1ccc(C2=NNC(=O)CC2C)cc1[N+](=O)[O-]` (centres unmarked) has a remaining activity of 90% (CDK6 with cyclin D3; enzyme activity, inhibitor; 10 µM).
`O=C1Nc2ccc(Cl)cc2C1=Cc1cc(Cl)c(O)c(Cl)c1` gave a remaining signal of 97% (CDK6 with cyclin D1; cell-free assay; 0.5 µM).
For `O=C(Nc1cnn(-c2csc(C(=O)NC3COC3)c2)c1)Nc1ccccc1Cl`, the remaining activity was 114% (CDK6 with cyclin D3; enzyme activity, inhibitor; 5 µM).
`Cc1ccc(NC(=O)c2ccc(C)c(C(F)(F)F)c2)cc1C#Cc1nn(C2CCC(O)CC2)c2ncnc(N)c12` (centres unmarked) gave a remaining signal of 120% (CDK6 with cyclin D3; cell-free assay; 10 µM).
For `CC(C)(C)c1nc(-c2cccc(NS(=O)(=O)c3c(F)cccc3F)c2F)c(-c2ccnc(N)n2)s1`, the remaining activity was 104% (CDK6 with cyclin D1; enzyme activity, inhibitor, radiometric; 1 µM).
`CNC(=O)c1cc(Oc2ccc(NC(=O)Nc3ccc(Cl)c(C(F)(F)F)c3)cc2)ccn1` has an inhibition of -5% (CDK6 with cyclin D3; enzyme activity, inhibitor; 10 µM).
With `CCCOc1ccc(OC)c(F)c1C(=O)c1ccc(C(=O)N[C@@H]2CNC[C@H]2NC(=O)c2ccc3[nH]ncc3c2)cc1` the remaining activity was 83% (CDK6 with cyclin D3; enzyme activity, inhibitor; 10 µM).
`Cc1cc(NC(=O)c2cccc3cc(-c4cccc5[nH]nc(N)c45)ccc23)ccc1F` gave an activity vs control of 94% (CDK6 with cyclin D3; enzyme activity, inhibitor; 0.1 µM).
With `Cc1ccc(Nc2nccc(N(C)c3ccc4c(C)n(C)nc4c3)n2)cc1S(N)(=O)=O` the inhibition was -7% (CDK6 with cyclin D3; enzyme activity, inhibitor; 0.3 µM).
With `N#CCCc1ccc2c(c1)-c1[nH]c3ccc([N+](=O)[O-])cc3c1CC(=O)N2` the remaining signal was 26% (CDK6 with cyclin D3; cell-free assay; 0.5 µM).
The inhibition of `Cn1cnc(Br)c1C1=CN(c2ncnc3[nH]cnc23)CCS1` is reported as 22% (CDK6; enzyme activity, inhibitor, radiometric; 50 nM).
The inhibition of `CCN(CC)CCNC(=O)c1c(C)[nH]c(/C=C2\C(=O)Nc3ccc(F)cc32)c1C` is reported as 73% (CDK6 with cyclin D3; enzyme activity, inhibitor; 10 µM).
`O=C1NC(=O)c2cc(Nc3ccc(F)cc3)c(Nc3ccc(F)cc3)cc21` has a remaining signal of 99% (CDK6 with cyclin D1; cell-free assay; 0.5 µM).
`CC(C)(C)c1nc2c(s1)c1nc(N)ncc1c1ccc(NS(=O)(=O)c3c(F)cccc3F)c(F)c12` has a remaining activity of 97% (CDK6 with cyclin D3; enzyme activity, inhibitor, radiometric; 1 µM).
`Nc1nc(Nc2ccc(S(N)(=O)=O)cc2)sc1C(=O)c1ccccc1[N+](=O)[O-]` gave an inhibition of 85% (CDK6; enzyme activity, inhibitor; 0.1 µM).
With `O=C(Nc1cnn(-c2csc(C(=O)NC3COC3)c2)c1)Nc1c(F)cccc1Cl` the remaining activity was 92.6% (CDK6 with cyclin D3; enzyme activity, inhibitor; 5 µM).
The remaining activity of `CC(C)(O)[C@H]1CC[C@H](Nc2ccc3ncc(-c4cccc(C(F)(F)F)c4)n3n2)CC1` is reported as 101% (CDK6 with cyclin D1; enzyme activity, inhibitor; 1 µM).
